Most compounds without a hit are left out; they make up all but 2.2% or so of the library.
HKDC1 inh – HKDC1 (human) hexokinase inhibition. Q2TB90. recombinant HKDC1, G6PDH/diaphorase resazurin coupled fluorescence. inhibition, % at 20 µM. 0.16% of 340,000 active. AID 493160;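 active = inhibition above about 35% when tested at 20 µM, limit read from the data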;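 also: plate controls were DMSO wells with enzyme for no effect and DMSO wells lacking enzyme for full effect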
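Assay system: recombinant HKDC1 hexokinase; detection: coupled resazurin fluorescence, excitation 525 nm, emission 613 nm; benchmarks: DMSO-plus-enzyme-mix negative control, buffer-substituted positive control; compound dosing: single 20 µM dose; schedule: 90 min at room temperature in dark; also added: glucose plus 1 mM ATP as hexokinase substrates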
Neddylation inh – inhibitors of human cullin neddylation | AID 651699 | inhibition, % at 25 µM | P61081+Q13564 | 0.58% of 360,000 active | TR-FRET cullin neddylation, biochemical; in the data active = inhibition above about 36%
Target sequence (P61081 whole entry, looked up): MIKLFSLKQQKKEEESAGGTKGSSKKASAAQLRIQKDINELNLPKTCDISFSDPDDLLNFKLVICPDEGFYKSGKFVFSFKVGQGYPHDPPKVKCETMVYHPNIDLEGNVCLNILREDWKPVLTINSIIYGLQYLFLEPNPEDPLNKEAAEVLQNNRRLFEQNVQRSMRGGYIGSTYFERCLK
Target sequence (Q13564 whole entry, looked up): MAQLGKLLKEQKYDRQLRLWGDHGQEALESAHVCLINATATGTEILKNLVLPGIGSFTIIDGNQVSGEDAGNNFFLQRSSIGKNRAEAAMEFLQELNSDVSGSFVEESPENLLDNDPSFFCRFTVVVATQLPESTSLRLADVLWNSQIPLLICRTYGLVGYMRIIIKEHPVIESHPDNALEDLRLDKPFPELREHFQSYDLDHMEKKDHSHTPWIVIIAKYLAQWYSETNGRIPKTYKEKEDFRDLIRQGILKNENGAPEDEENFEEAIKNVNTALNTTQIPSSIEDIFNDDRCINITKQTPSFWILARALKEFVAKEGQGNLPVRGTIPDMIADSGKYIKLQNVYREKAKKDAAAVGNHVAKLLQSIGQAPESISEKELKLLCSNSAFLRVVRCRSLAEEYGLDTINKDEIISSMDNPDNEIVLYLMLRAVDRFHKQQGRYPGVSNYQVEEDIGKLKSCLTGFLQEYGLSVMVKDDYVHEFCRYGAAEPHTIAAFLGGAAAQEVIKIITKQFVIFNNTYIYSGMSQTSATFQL
PfM18AAP inh-1 – PfM18AAP enzyme inhibition; 1.2% of 290,000 active; inhibition, % at 7.35 µM; recombinant PfM18AAP, H-Glu-NHMec fluorogenic cleavage; AID 1822;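 active = inhibition above the campaign mean inhibition over all tested compounds plus 3 SD, cut at about 28% in these data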;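 also: 0% = plate median of test compound wells and 100% = 2 mM ZnCl2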
PfGluPho inh – PfG6PD (Plasmodium falciparum) enzyme inhibition; PfGluPho enzyme, NADPH resazurin-diaphorase fluorescence; 0.78% of 350,000 active; inhibition, % at 20 µM;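 active = inhibition reaching at least a set limit at 20 µM in the primary screen, cut at about 59% in these data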;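 also: 0% = DMSO wells with substrate and 100% = DMSO wells lacking glucose-6-phosphate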
PfM18AAP inh-2 – PfM18AAP inhibition, confirmation; shares compounds with PfM18AAP inh-1; recombinant PfM18AAP, H-Glu-NHMec fluorogenic cleavage; 28% of 2,400 active; inhibition, % at 7.35 µM;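 active = mean inhibition over replicate wells above the hit cutoff set for the earlier primary screen, cut at about 29% in these data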;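 also: 0% = median of test compound wells and 100% = 2 mM ZnCl2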
CTSL1 confirm – Cathepsin L (human) inhibition, confirmation. shares compounds with PfM18AAP inh-1. purified cathepsin L1, Z-Leu-Arg-MCA fluorescence. inhibition, % at 5.96 µM. 2,400 tested, under 10 active;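 active = average inhibition across replicates above the hit cutoff set in the earlier primary screen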;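 also: 0% = median of test compound wells and 100% = Z-Phe-Ala-diazomethylketone 1 µM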
HKDC1 act conf – HKDC1 (human) activation, single-dose confirmed; inhibition, % at 20 µM; recombinant HKDC1, G6PDH/diaphorase resazurin fluorescence; stronger effect = lower value; 14% of 740 active; shares compounds with HKDC1 inh;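 active = inhibition at or below a set negative limit, negative inhibition meaning the enzyme was activated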
PfG6PD confirm – confirmation of Plasmodium falciparum G6PD inhibitors; AID 504753; 34% of 2,400 active; recombinant PfGluPho, NADPH-diaphorase-resazurin fluorescence; shares compounds with PfGluPho inh; inhibition, % at 20 µM;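 active = inhibition of at least 50% at 20 µM in any single replicate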;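 also: 0% = DMSO with substrate and 100% = DMSO lacking glucose-6-phosphate substrate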
Diaphorase 10uM – diaphorase inhibition or oxidation at 10 uM NADPH. shares compounds with PfGluPho inh. diaphorase-coupled resazurin reduction, fluorescence, NADPH 10 uM. inhibition, % at 20 µM. 39% of 820 active;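 active = average inhibition reaching 50% or more with the compound at 20 µM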;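 also: resorufin red fluorescence formed as diaphorase reduces resazurin using NADPH; 0% = DMSO with enzyme and 100% = DMSO without enzyme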
Diaph ctr 30uM – inhibits diaphorase or oxidizes, flagging false PfG6PD hits | shares compounds with PfGluPho inh | Diaphorase/resazurin coupled assay, resorufin fluorescence, 30 uM NADPH | inhibition, % at 20 µM | 29% of 820 active | AID 504863;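 active = inhibition averaging 50% or more, tested at 20 µM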;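 also: 0% = DMSO with enzyme and 100% = DMSO wells lacking diaphorase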
Numbers without * were called inactive; nt = not tested or not shown.

SMILES	HKDC1 inh	Neddylation inh	PfM18AAP inh-1	PfGluPho inh	PfM18AAP inh-2	CTSL1 confirm	PfG6PD confirm	Diaphorase 10uM	Diaph ctr 30uM	others
CCN(CC(=O)Nc1c(F)cccc1F)C(=O)/C=C/c1ccc2ccccc2n1	33.3	9.7	nt	-2.1	nt	nt	nt	nt	nt	HKDC1 act conf=13.4
CN1CCN(C(=S)c2ccc(Br)cc2)CC1	13.5	0.7	47.3*	59.2*	5.8	-0.9	60.6*	-12.4	-3.5
O=C(CCC(=O)OCC(=O)c1ccc([N+](=O)[O-])cc1)Nc1ccccc1Cl	-6.9	-37.1	40.0*	68.0*	-5.8	-21.2	54.0*	2.4	-2.9
CN(C)C(=O)CSc1ncccc1-c1nc2ccccc2[nH]1	-7.0	37.0	0.9	24.0	nt	nt	nt	nt	nt
Cn1c(=O)c2c(nc(N/N=C/c3cccs3)n2Cc2ccccc2)n(C)c1=O	-4.8	nt	-0.2	51.2	nt	nt	nt	nt	nt
Cc1ccc(OCC(=O)NC2CCCC(C)C2C)c([N+](=O)[O-])n1 (stereo unspecified)	1.3	-30.5	nt	10.0	nt	nt	nt	nt	nt
CCCCCCNC(=O)O[C@H]1C[C@H](C(=O)OC)[C@H](C(=O)OC)C2CN(S(=O)(=O)c3ccc(C)cc3)C[C@@]21O (stereo partly specified)	nt	-7.0	nt	22.6	nt	nt	nt	nt	nt
N#CCC(=O)N/N=C/c1ccc(Sc2nc3ccccc3s2)o1	2.0	-4.9	41.1*	67.6*	-50.9	-7.4	21.4	nt	nt
O=S(=O)(c1ccc2nc(Nc3ccccc3)ccc2c1)N1CCCCC1	10.0	32.1	3.3	31.4	nt	nt	nt	nt	nt
CCn1c(=O)n(CC)c2cc(N3CCCC3)c(NC(=O)c3ccc(F)cc3)cc21	3.2	31.3	34.9*	77.7*	-54.0	5.1	40.8	nt	nt
Cc1c(C(=O)N2CCCCC2)c(S(=O)(=O)N2CCN(c3ccccc3F)CC2)c(C)n1C	-4.8	0.0	-2.2	-2.0	nt	nt	nt	nt	nt
c1cc2c(cc1NC1CCCCCC1)OCO2	4.9	9.2	53.1*	62.4*	27.8	-2.4	60.6*	2.2	-2.4
COc1ccc(/C(C)=N/Nc2nc(C)cc(-c3ccccc3)n2)cc1	-1.7	2.5	nt	6.0	nt	nt	nt	nt	nt
O=C(Cc1ccccc1)NCC(=O)N1CCN(c2ccccc2)CC1	-6.7	-0.1	1.6	9.4	nt	nt	nt	nt	nt
CC1(c2ccc([N+](=O)[O-])cc2)Nc2ccccc2S1 (stereo unspecified)	5.5	-9.7	35.5*	72.3*	-29.2	0.4	-1.7	nt	nt
Cc1nn(C)c(Sc2ccccc2N)c1[N+](=O)[O-]	-8.5	-18.3	39.2*	64.2*	-12.9	0.3	15.0	nt	nt
CC(C)CC(=O)NC(C)C(c1cccs1)N1CCOCC1 (stereo unspecified)	27.4	5.2	-8.4	-16.6	nt	nt	nt	nt	nt
COc1cc(/C=N/N2CCN(Cc3ccc(C)cc3)CC2)cc(OC)c1O	9.1	-5.0	46.8*	78.6*	3.9	1.4	15.5	nt	nt
CCON1C(=O)C2(CCCCC2)C(=O)C12C=CCCC2 (stereo unspecified)	-0.7	7.4	nt	4.8	nt	nt	nt	nt	nt
Oc1ccc(N2CCN(c3ncnc4sc(-c5ccccc5)cc34)CC2)cc1	4.2	-2.4	43.5*	71.8*	9.9	0.1	22.9	nt	nt
Cc1cc(O)c(-c2cc(O)c(C)cc2O)cc1O	44.7*	nt	71.2*	111.5*	51.2*	-2.0	109.7*	72.6*	22.3	HKDC1 act conf=23.7
Nc1c(C(=O)N2CCOCC2)sc2nc(N3CCOCC3)c3c(c12)CCCC3	2.9	5.4	36.5*	65.5*	10.0	1.4	-5.0	nt	nt
O=[N+]([O-])c1ccc(N/N=C/c2ccc(O)c(O)c2O)c(S(=O)(=O)N2CCOCC2)c1	38.2*	-32.9	36.9*	66.5*	-29.2	-7.0	61.9*	30.4	28.3	HKDC1 act conf=8.7
Cc1c(C(=O)Oc2ccc(-c3cnc4ccccc4n3)cc2)cccc1[N+](=O)[O-]	-89.0	-16.4	8.4	42.0	nt	nt	nt	nt	nt	HKDC1 act conf=-27.3
CC1CCN(c2nc3c(N)ncnc3n2[C@@H]2O[C@H](CO)[C@@H](O)[C@H]2O)CC1	-5.8	3.0	1.5	2.0	nt	nt	nt	nt	nt
SMILES	HKDC1 inh	Neddylation inh	PfM18AAP inh-1	PfGluPho inh	PfM18AAP inh-2	CTSL1 confirm	PfG6PD confirm	Diaphorase 10uM	Diaph ctr 30uM	others
S=C(c1ccc(Br)cc1)N1CCN(Cc2ccccc2)CC1	-3.7	-9.2	42.5*	59.7*	-1.2	-0.8	46.7	nt	nt
CNCc1ccccc1Sc1ccc(O)c(O)c1	11.1	-5.7	50.8*	97.9*	69.7*	-5.0	94.9*	72.5*	61.1*
CCN(CC)C(=O)c1c(C)[nH]c(=S)c(C#N)c1-c1ccco1	-2.2	-22.6	56.4*	61.5*	20.8	1.4	50.6*	3.4	-3.7
CCOC(=O)c1c(C)n(-c2ccc(C)cc2)c2c(C(C(C)=O)C(=O)O)c(Br)c(O)c(O)c12 (stereo unspecified)	11.0	10.3	64.8*	104.9*	37.3*	2.9	101.2*	45.8	25.7
COc1ccc(N(C(=O)C(C)C)S(=O)(=O)c2cccs2)cc1	9.3	-0.7	-8.6	-14.9	nt	nt	nt	nt	nt
Cc1ccc(-c2csc3n[nH]c(=S)n23)cc1	-0.6	-21.6	63.4*	62.6*	51.9*	-0.4	40.3	nt	nt
Cc1sc(NC(=O)Nc2ccccc2)c(C(N)=O)c1C	3.3	2.6	36.6*	73.8*	4.9	-0.2	26.6	nt	nt
CCc1ccccc1N1CCN(S(=O)(=O)c2cc(OC)ccc2OC)CC1	12.3	-19.2	0.2	-3.8	nt	nt	nt	nt	nt
O=C(CCC(=O)Nc1nnc(C2CCCCC2)s1)Nc1ccccc1	-8.3	8.2	0.0	-9.3	nt	nt	nt	nt	nt
Oc1ccc(/C=N/NC(=S)Nc2cccnc2)c(O)c1O	10.2	-10.8	62.1*	80.3*	34.1*	1.8	67.1*	55.4*	80.2*
c1cc(Nc2ncnc3sc4c(c23)CCC4)ccn1	-2.9	nt	3.2	8.0	nt	nt	nt	nt	nt
COc1ccc(CCN2C(=O)COc3ccccc3C2C(=O)Nc2c(C)cccc2C)cc1OC (stereo unspecified)	nt	7.9	nt	nt	nt	nt	nt	nt	nt
Oc1ccc(/C=N/NC(=S)Nc2cccnc2)c(O)c1	-40.3	17.5	27.4	-8.9	nt	nt	nt	nt	nt	HKDC1 act conf=14.6
NS(=O)(=O)c1ccc(NC(=O)CN2CCc3ccccc3C2)cc1	3.5	3.2	6.3	-1.0	nt	nt	nt	nt	nt
O=C(Nc1cccc(S(=O)(=O)Nc2ccccc2F)c1)c1ccco1	-5.6	2.3	nt	7.2	nt	nt	nt	nt	nt
CC(C)C(c1nnnn1Cc1ccc(F)cc1)N1CCN(c2ccc(O)cc2)CC1 (stereo unspecified)	-5.6	2.7	31.9*	63.7*	-11.4	0.5	18.6	nt	nt
Oc1ccc(/C=N/N2CCCCC2)c(O)c1O	-1.4	-4.5	48.1*	117.9*	1.4	-8.1	91.6*	98.4*	96.1*

Assay outcomes: PubChem BioAssay, several laboratories
